# According to ChEMBL document CHEMBL3259592, “Synthesis and structure-activity relationship of dihydrobenzofuran derivatives as novel human GPR119 agonists” (Bioorg Med Chem Lett, 2014):
# Calls of active or inactive are those of the source. No cut-off for these calls is given here.
# Key:
# [1] = target: T1, Glucose-dependent insulinotropic receptor (Homo sapiens) (UniProt Q8TDV5); assay: Intrinsic activity at human GPR119 expressed in HEK293 cells co-expressing Flp-In-T-Rex assessed as cAMP accumulation after 60 mins relative to propan-2-yl 4-({6-[(2-fluoro-4-methanesulfonylphenyl)amino]pyrimidin-4-yl}oxy)piperidine-1-carboxylate; format: functional, cell-based
# T1 sequence (whole entry): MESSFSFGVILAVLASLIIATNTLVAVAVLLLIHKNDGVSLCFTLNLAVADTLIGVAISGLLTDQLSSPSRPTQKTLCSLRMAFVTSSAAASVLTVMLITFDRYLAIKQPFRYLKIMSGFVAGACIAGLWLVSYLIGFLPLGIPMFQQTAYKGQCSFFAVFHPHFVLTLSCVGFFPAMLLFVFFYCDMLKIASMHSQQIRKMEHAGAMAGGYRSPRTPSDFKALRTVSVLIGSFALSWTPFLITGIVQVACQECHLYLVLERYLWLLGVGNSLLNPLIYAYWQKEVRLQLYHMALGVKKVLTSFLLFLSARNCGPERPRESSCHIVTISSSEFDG
# Outline: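 Tetracycline-inducible human GPR119 cells plated 7.5 × 10⁵/well 24 h ahead in growth medium (DMEM, 10% FBS) with 1 ng/ml tetracycline. Compound exposure 60 min, then lysis; cAMP read by enzyme fragment complementation fluorescence. EC₅₀ and Emax derived.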
# [2] = target: Glucose-dependent insulinotropic receptor (Homo sapiens) (UniProt Q8TDV5); assay: Agonist activity at human GPR119 expressed in HEK293 cells co-expressing Flp-In-T-Rex assessed as cAMP accumulation after 60 mins
# [3] = target: T2, Glucose-dependent insulinotropic receptor (Homo sapiens, UniProt Q8TDV5); assay: Agonist activity at human GPR119 expressed in HEK293 cells co-expressing Flp-In-T-Rex assessed as cAMP accumulation after 60 mins; format: functional, cell-based
# T2 sequence (Q8TDV5 whole entry): T1 sequence (whole entry)
# Outline: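 Tetracycline-inducible human GPR119 cell line, plated at 7.5 × 10⁵ cells/well 24 h before assay in DMEM with 10% FBS and 1 ng/ml tetracycline. Medium was then swapped for PBS assay buffer containing 25 mM HEPES (pH 7.4), 12 mM glucose, 0.01% FAF-BSA and 0.1 mM IBMX. Cells were exposed to compound for 60 min, then lysed. cAMP was read by enzyme fragment complementation fluorescence; EC50 and Emax reported.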
# [4] = Metabolic stability in mouse liver microsomes assessed as compound remaining after 10 mins; format: ADME; conditions: read-out: Stability
# [5] = Metabolic stability in human liver microsomes assessed as compound remaining after 10 mins; format: ADME; conditions: read-out: Stability
# [6] = Aqueous solubility of the compound at pH 6.5; format: physicochemical
# [7] = Permeability of the compound by PAMPA; format: physicochemical
# [8] = Inhibition of CYP450 (unknown origin); format: ADME; conditions: human
# [9] = target: T3, Nuclear receptor subfamily 1 group I member 2 (Homo sapiens, UniProt O75469); assay: Transactivation of PXR (unknown origin)
# T3 sequence (O75469 whole entry): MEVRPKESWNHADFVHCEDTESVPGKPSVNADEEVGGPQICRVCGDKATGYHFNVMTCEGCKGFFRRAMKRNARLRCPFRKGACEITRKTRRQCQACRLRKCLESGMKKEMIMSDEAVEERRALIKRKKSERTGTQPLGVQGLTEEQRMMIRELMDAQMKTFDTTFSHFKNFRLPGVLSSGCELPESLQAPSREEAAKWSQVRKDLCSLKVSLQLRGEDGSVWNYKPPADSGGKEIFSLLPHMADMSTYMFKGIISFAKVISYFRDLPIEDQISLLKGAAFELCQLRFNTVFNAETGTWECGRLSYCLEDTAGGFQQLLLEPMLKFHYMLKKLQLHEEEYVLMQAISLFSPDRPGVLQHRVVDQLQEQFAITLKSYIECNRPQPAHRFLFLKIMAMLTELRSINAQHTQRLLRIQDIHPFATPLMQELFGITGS
SMILES,Emax [1] [%],Activity [2],EC50 [3] [nM],remaining at 10 min [4] [%],remaining at 10 min [5] [%],solubility ([6]; buffer),permeability [7],"solubility ([6]; aqueous, read-out: solubility) [µg/mL]",inhibition (INH) [8],Activity [9]
CCCS(=O)(=O)N1CC=C(c2ccc3c(c2)CC(C2CCN(S(=O)(=O)CCC)CC2)O3)CC1 (racemic),43,Active,1000,–,–,–,–,–,–,–
CCCS(=O)(=O)N1CC=C(c2ccc3c(c2)CC(C2CCN(c4ncc(Cl)cn4)CC2)O3)CC1 (racemic),88,Active,78,45,48,–,–,–,–,–
CCCS(=O)(=O)N1CC=C(c2ccc3c(c2)CC(C2CCN(c4ncc(C(F)(F)F)cn4)CC2)O3)CC1 (racemic),118,Active,14,–,58,Insoluble,–,–,–,–
CCCS(=O)(=O)N1CC=C(c2ccc3c(c2)CC(C2CCN(c4ccc(C(F)(F)F)cn4)CC2)O3)CC1 (racemic),99,Active,34,46,47,–,–,–,–,–
CCCc1cnc(N2CCC(C3Cc4cc(N5CCN(S(=O)(=O)CCC)CC5)ccc4O3)CC2)nc1 (racemic),74,–,544,44,82,–,–,–,–,–
CCCc1cnc(N2CCC(C3Cc4cc(C5CCN(S(=O)(=O)CCC)CC5)ccc4O3)CC2)nc1 (racemic),43,–,386,52,70,–,–,–,–,–
CCCc1cnc(N2CCC(C3Cc4c(F)c(C5=CCN(S(=O)(=O)CCC)CC5)cc(F)c4O3)CC2)nc1 (racemic),119,–,2,80,78,–,permeable,< 1,Not Active,Not Active
CCCc1cnc(N2CCC(C3Cc4cc(C5=CCN(S(=O)(=O)CCCO)CC5)cc(F)c4O3)CC2)nc1 (racemic),92,–,122,60,100,–,–,–,–,–
CCCc1cnc(N2CCC(C3Cc4cc(C5=CCN(S(=O)(=O)CCCCO)CC5)cc(F)c4O3)CC2)nc1 (racemic),98,–,60,59,73,–,–,–,–,–
CCCc1cnc(N2CCC(C3Cc4c(F)c(C5=CCN(S(=O)(=O)CCC(C)(C)O)CC5)cc(F)c4O3)CC2)nc1 (racemic),82,–,101,61,55,–,–,–,–,–
CCCc1cnc(N2CCC(C3(C)Cc4cc(C5=CCN(S(=O)(=O)CCCO)CC5)ccc4O3)CC2)nc1 (racemic),78,–,78,42,72,–,–,–,–,–

# The remaining compounds from weak to strong by EC50 [3], led by results:
Emax [1] [%],Activity [2],EC50 [3] [nM],remaining at 10 min [4] [%],remaining at 10 min [5] [%],solubility ([6]; buffer),permeability [7],"solubility ([6]; aqueous, read-out: solubility) [µg/mL]",inhibition (INH) [8],Activity [9],SMILES
53,–,541,–,–,–,–,–,–,–,CCCc1cnc(N2CCC(C3Cc4cc(-c5ccc(S(C)(=O)=O)cc5F)ccc4O3)CC2)nc1 (racemic)
88,Active,521,–,–,–,–,–,–,–,CCCS(=O)(=O)N1CC=C(c2ccc3c(c2)CC(C2CCN(Cc4ccccc4)CC2)O3)CC1 (racemic)
61,Active,103,12,10,–,–,–,–,–,CCCS(=O)(=O)N1CC=C(c2ccc3c(c2)CC(C2CCN(C(=O)OC(C)C)CC2)O3)CC1 (racemic)
107,Active,82,58,71,–,–,–,–,–,CCCc1cnc(N2CCC(C3Cc4cc(C5=CCN(S(=O)(=O)CCC)CC5)ccc4O3)CC2)nc1 (racemic)
48,–,70,52,68,–,–,–,–,–,CCCc1cnc(N2CCC(C3(C)Cc4cc(C5=CCN(S(=O)(=O)CCC)CC5)ccc4O3)CC2)nc1 (racemic)
85,Active,67,3,58,–,–,–,–,–,CCCS(=O)(=O)N1CC=C(c2ccc3c(c2)CC(C2CCN(c4ncc(C5CC5)cn4)CC2)O3)CC1 (racemic)
93,–,62,74,97,–,–,–,–,–,CCCc1cnc(N2CCC(C3Cc4cc(C5=CCN(S(=O)(=O)CCC)CC5)cc(F)c4O3)CC2)nc1 (racemic)
56,Active,51,–,–,–,–,–,–,–,CCCS(=O)(=O)N1CC=C(c2ccc3c(c2)CC(C2CCN(C(=O)OC4CCCCC4)CC2)O3)CC1 (racemic)
67,–,28,70,67,–,–,–,–,–,CCCc1cnc(N2CCC(C3(C)Cc4cc(C5=CCN(S(=O)(=O)CCCCO)CC5)ccc4O3)CC2)nc1 (racemic)
86,–,16,82,89,–,–,–,–,–,CCCc1cnc(N2CCC(C3Cc4c(F)c(C5=CCN(S(=O)(=O)CCCO)CC5)cc(F)c4O3)CC2)nc1 (racemic)
123,–,5,78,87,–,permeable,< 1,Not Active,Not Active,CCCc1cnc(N2CCC(C3Cc4c(ccc(C5=CCN(S(=O)(=O)CCC)CC5)c4F)O3)CC2)nc1 (racemic)
